Inconclusive results are not listed. Calls of active or inactive are those of the source.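 How the source made its calls: active means toxic compounds, with cells under 80% alive at a tested dose; inconclusive means one replicate called active, the other inactive; inactive means the rest.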
Tested on: not listed separately
Assay: viability loss of bladder carcinoma 5637 line – cell-based, set 4, cytotoxicity control for bacterial capsule biogenesis inhibitors, dose response (AID 588399)
Settings: Bladder 5637 cells viability, CellTiter-Glo, 72 h; at 300 µM (top of the series)
Procedure, shortened: (§1)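 Assay system: bladder carcinoma 5637 cell line. Evaluation: % viability vs untreated cells, CC50. Signal: CellTiter-Glo luminescence. Repeats: duplicate testing of each compound. Schedule: 72 h treatment. Benchmarks: Hyamine as positive cytotoxic control, untreated cell-only wells as reference. Compound: Eight-point dilution series, 300 µM top to 2.3 µM lowest.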

Structure (SMILES)	viability
O=C(NCc1ccco1)c1ccc2nc[nH]c2c1	111% (inactive)
O=C(Nc1ccccn1)c1ccc2nc[nH]c2c1	94.7% (inactive)
O=C(Nc1ccc(F)cc1)c1ccc2nc[nH]c2c1	83% (inactive)
O=C(Nc1ccc(Br)cc1)c1ccc2ncsc2c1	142% (inactive)
COc1ccc(NC(=O)c2ccc3nc[nH]c3c2)cc1	104% (inactive)

Tested on: Bladder 5637 cells viability, CellTiter-Glo, 72 h
Assay: as above
Settings: not given
Procedure, shortened: as §1

Structure (SMILES)	CC50
O=C(Nc1nc2ccc(OC(F)(F)F)cc2s1)c1ccc(Br)s1	24.6 µM
O=C(Nc1cccnc1)c1ccc2ncsc2c1	28.3 µM
COc1ccc2nc(NC(=O)c3ccc(Br)s3)[nH]c2c1	4.43 µM
O=C(Nc1ccc(Cl)cc1)c1ccc2[nH]ccc2c1	14.1 µM
COc1ccc2nc(NC(=O)c3cc(Br)c(Br)s3)[nH]c2c1	< 2.34 µM
